17 compounds from ChEMBL document CHEMBL1138424, “Solid phase-assisted synthesis and screening of a small library of N-(4-hydroxyphenyl)retinamide (4-HPR) analogs” (2007) can be followed below.

Structures are written as SMILES. Calls of active or inactive are those of the source. The rule behind the calls is not given here.

The subject of assay [1] is MCF7. Put plainly: Growth inhibition of human MCF7 cells at 10 uM after 48 hrs by fluorescein diacetate cell viability assay relative to 4-HPR. In kind it is functional. In a few lines:
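MCF-7 human breast cancer cells received a single dose at a final 10−5M, with vehicle at 0.2% ethanol. Live cells were counted 48 hrs later by fluorescein diacetate viability assay. Activity was scored on a +/++/+++ scale against 4-HPR.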

Assay [2] relates to MCF7. Put plainly: Induction of apoptosis in human MCF7 cells at 10 uM after 48 hrs by TUNEL assay relative to 4-HPR. In kind it is functional, cell-based. In a few lines: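 MCF-7 cells received a single dose at 10−5M, with vehicle as control. After 48 hr the % of TUNEL-labeled cells was scored. Values are means (+SEM) of three independent cell culture experiments, compared with standard 4-HPR.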

Regarding `CC1=C(/C=C/C(C)=C/C=C/C(C)=C/C(=O)Nc2ccc(O)cc2)C(C)(C)CCC1` [FENRETINIDE], the Activity result in the assay with MCF7 [1] was “>=100%”.

Turning to `CC1=C(/C=C/C(C)=C/C=C/C(C)=C/C(=O)Nc2ccccc2)C(C)(C)CCC1`, in the assay on MCF7 [1], the Activity entry was “>=25%”.

Take `CC1=C(/C=C/C(C)=C/C=C/C(C)=C/C(=O)Nc2ccc(O)c(Cl)c2)C(C)(C)CCC1`: in the assay with MCF7 [1], the Activity entry is reported as “>=50%”.

In the case of `COC(=O)c1cc(NC(=O)/C=C(C)/C=C/C=C(C)/C=C/C2=C(C)CCCC2(C)C)ccc1O`, the Activity result in the assay on MCF7 [1] was “>=25%”.

For `CC1=C(/C=C/C(C)=C/C=C/C(C)=C/C(=O)Nc2ccc([N+](=O)[O-])cc2O)C(C)(C)CCC1`, the outcome in the assay with MCF7 [2] was Active. In the assay with MCF7 [1], the Activity result is “>=100%”.

For `CC1=C(/C=C/C(C)=C/C=C/C(C)=C/C(=O)Nc2ccc(N)cc2)C(C)(C)CCC1`, the Activity entry with MCF7 [1] is recorded as “>=50%”.

Take `CC1=C(/C=C/C(C)=C/C=C/C(C)=C/C(=O)Nc2ccccc2C(=O)O)C(C)(C)CCC1`: the Activity result in the assay on MCF7 [1] is “>=25%”.

Consider `COc1ccc(NC(=O)/C=C(C)/C=C/C=C(C)/C=C/C2=C(C)CCCC2(C)C)cc1`, for which the Activity entry with MCF7 [1] is “>=25%”.

`CC1=C(/C=C/C(C)=C/C=C/C(C)=C/C(=O)Nc2ccc(C)cc2O)C(C)(C)CCC1`: in the assay with MCF7 [1], the Activity result is reported as “>=50%”.

Regarding `CC1=C(/C=C/C(C)=C/C=C/C(C)=C/C(=O)Nc2ccc(C)c(O)c2)C(C)(C)CCC1`, in the assay on MCF7 [2], the result was Active. Moreover, in the assay on MCF7 [1], the Activity result is listed as “>=100%”.

Take `CC1=C(/C=C/C(C)=C/C=C/C(C)=C/C(=O)Nc2ccc(Cl)c(Cl)c2)C(C)(C)CCC1`: the Activity entry in the assay with MCF7 [1] is on record as “>=25%”.

`CC1=C(/C=C/C(C)=C/C=C/C(C)=C/C(=O)N(C)c2ccc(O)cc2)C(C)(C)CCC1`: in the assay on MCF7 [1], the Activity result is reported as “>=25%”.

Take `CC1=C(/C=C/C(C)=C/C=C/C(C)=C/C(=O)Nc2cc([N+](=O)[O-])ccc2O)C(C)(C)CCC1`: the Activity entry in the assay on MCF7 [1] is reported as “>=25%”.

As to `CC1=C(/C=C/C(C)=C/C=C/C(C)=C/C(=O)Nc2ccc(Cl)cc2)C(C)(C)CCC1`, the Activity result in the assay on MCF7 [1] was “>=25%”.

For the compound `CC1=C(/C=C/C(C)=C/C=C/C(C)=C/C(=O)Nc2cccc(CO)c2)C(C)(C)CCC1`, the Activity entry in the assay with MCF7 [1] is “>=25%”.

As to `COC(=O)c1ccc(NC(=O)/C=C(C)/C=C/C=C(C)/C=C/C2=C(C)CCCC2(C)C)c(O)c1`, the result in the assay with MCF7 [2] was Active. The Activity result in the assay with MCF7 [1] is listed as “>=25%”.

Turning to `CC1=C(/C=C/C(C)=C/C=C/C(C)=C/C(=O)Nc2cc(Cl)ccc2O)C(C)(C)CCC1`, the Activity result with MCF7 [1] is recorded as “>=50%”.
